Measurements of several laboratories.
Compare with care: the assays were run in different laboratories.
Target: Maternal embryonic leucine zipper kinase (MELK, Homo sapiens, UniProt Q14680)

SMILES | assay | conditions | remaining binding [%]
CNC(=O)[C@@H]1CC[C@@H](n2c(-c3ccc4cnccc4c3)nc3ccc(C(=O)NCc4cccc(C(N)=O)c4)cc32)C1 | binding, competition with immobilised ligand | 1 µM | 78
O=C(c1ccc(Nc2nccc(-c3cc4ccccc4s3)n2)cc1)N1CCC(N2CCCC2)CC1 | binding, competition with immobilised ligand | 1 µM | 100
Cc1c(NC(=O)c2cc(C(N)=O)nc3cc(F)ccc23)c(C(F)(F)F)nn1Cc1ccc(C#N)cc1 | cell-free assay, competition with immobilised ligand | 1 µM | 90
O=C(c1ccc(Nc2ncc(Cl)c(-c3ccc(Cl)s3)n2)cc1)N1CCC(N2CCCC2)CC1 | binding, competition with immobilised ligand | 1 µM | 54
CCCCN(CCCC)C(=O)CN1C[C@H](c2cc(OC)c3c(c2)OCO3)[C@@H](C(=O)O)[C@@H]1CC(C)(C)CCC | cell-free assay, competition with immobilised ligand | 1 µM | 100
CN(C)c1ncc(F)c(-c2cnn3ncccc23)n1 | binding | 1 µM | 79
Nc1ncc2c(n1)-c1c([nH]c3ccc(C#CC4CC4)cc13)CCCC2 | binding, competition with immobilised ligand | 1 µM | 100
COc1ccc2c(c1)O[C@H](c1ccc(OC)c(OC)c1)C[C@@H]2NC(=O)C1(c2ccc3c(c2)OC(F)(F)O3)CC1 | cell-free assay, competition with immobilised ligand | 1 µM | 78
COc1cnc(Nc2cccc(S(N)(=O)=O)c2)nc1N1CCN(c2ccccc2)CC1 | binding, competition with immobilised ligand | 1 µM | 88
CN(C)c1nccc(-c2cnc3ncccn23)n1 | binding | 1 µM | 100
CC1=C(C#N)[C@@H](c2ccc3[nH]nc(C)c3c2)C(C#N)=C(c2ccc(Cl)cc2)N1 | cell-free assay, competition with immobilised ligand | 1 µM | 100
O=C(c1ccc(Nc2ncc(Cl)c(-c3cc4ccccc4s3)n2)cc1)N1CCC(N2CCCC2)CC1 | binding, competition with immobilised ligand | 1 µM | 64
COc1ccnn2ncc(-c3ccnc(N(C)C)n3)c12 | binding | 1 µM | 100
C[C@@H](c1ccc(-n2cnc3c(N)ncnc32)cc1)N1CCc2nn(C)c(Cc3ccccc3)c2C1=O | binding, competition with immobilised ligand | 0.1 µM | 93
C[C@@H]1CCN(c2nccc(-c3cnn4ncccc34)n2)C1 | binding | 1 µM | 48
O=C(NCCCC1CCCCC1)c1ccc(CNC(=O)c2cnn(-c3ccccc3)c2C(F)(F)F)cc1 | cell-free assay, competition with immobilised ligand | 0.1 µM | 80
c1cncc(-c2cccc(Nc3nccc(NC4CCCCC4)n3)c2)c1 | binding, competition with immobilised ligand | 10 µM | 84
N[C@H]1CCN(c2nccc(-c3cnn4ncccc34)n2)C1 | binding | 1 µM | 69
CCC(=O)N[C@@H]1CC[C@H](C(=O)N(C)c2ccc(-c3nc4ccccc4o3)cc2)C1 | cell-free assay, competition with immobilised ligand | 1 µM | 100
F[C@@H]1CCN(c2nccc(-c3cnn4ncccc34)n2)C1 | binding | 1 µM | 100
CN(c1ccnc(CNc2nc(Nc3ccc4c(c3)CC(=O)N4)ncc2C(F)(F)F)n1)S(C)(=O)=O | cell-free assay, competition with immobilised ligand | 1 µM | 40
O=C(Nc1c[nH]nc1C(=O)NC1CCNCC1)c1cc(F)cc(F)c1 | binding, competition with immobilised ligand | 1 µM | 82
